Three compounds from ChEMBL document CHEMBL1817567, “Design of benzimidazole- and benzoxazole-2-thione derivatives as inhibitors of bacterial hyaluronan lyase” (Eur J Med Chem, 2011) can be followed below.

Broadly, the IC50 is the concentration that gives 50% inhibition. Read a high IC50 as lower potency.

Activity calls are given as the source filed them. No cut-off for these calls is given here.

In test [1] the target is T1, Hyaluronidase (Bos taurus) (UniProt Q8SQG8+Q5E985). Put plainly: Inhibition of bovine testes hyaluronidase at 150 uM after 30 mins at pH 5 by turbidimetric analysis. Format: protein assay.
The target in test [2] is T1, Hyaluronidase (Bos taurus). Put plainly: Inhibition of bovine testes hyaluronidase at 130 uM after 30 mins at pH 5 by turbidimetric analysis. Format: protein assay.
Test [3] addresses T1, Hyaluronidase (Bos taurus). Put plainly: Inhibition of bovine testes hyaluronidase at 180 uM after 30 mins at pH 5 by turbidimetric analysis. In kind it is protein assay.
Test [4] deals with T1, Hyaluronidase (Bos taurus). Put plainly: Inhibition of bovine testes hyaluronidase at 200 uM after 30 mins at pH 5 by turbidimetric analysis. In kind it is protein assay.
In test [5] the target is T1, Hyaluronidase (Bos taurus). Put plainly: Inhibition of bovine testes hyaluronidase at 63 uM after 30 mins at pH 5 by turbidimetric analysis. In kind it is protein assay.
In test [6] the target is T1, Hyaluronidase (Bos taurus). Put plainly: Inhibition of bovine testes hyaluronidase at 3800 uM after 30 mins at pH 5 by turbidimetric analysis. In kind it is protein assay.
Test [7] concerns the target T1, Hyaluronidase (Bos taurus). Put plainly: Inhibition of bovine testes hyaluronidase at 190 uM after 30 mins at pH 5 by turbidimetric analysis. In kind it is protein assay.
For test [8], the target named is T1, Hyaluronidase (Bos taurus). Nature of the test: Inhibition of bovine testes hyaluronidase at 100 uM after 30 mins at pH 5 by turbidimetric analysis. Format: protein assay.
The target in test [9] is T1, Hyaluronidase (Bos taurus). Put plainly: Inhibition of bovine testes hyaluronidase at 49 uM after 30 mins at pH 5 by turbidimetric analysis. In kind it is protein assay.
Test [10] has as its target T1, Hyaluronidase (Bos taurus). Nature of the test: Inhibition of bovine testes hyaluronidase at 400 uM after 30 mins at pH 5 by turbidimetric analysis. Format: protein assay.
The target of test [11] is T1, Hyaluronidase (Bos taurus). Nature of the test: Inhibition of bovine testes hyaluronidase at 2000 uM after 30 mins at pH 5 by turbidimetric analysis. In kind it is protein assay.
Test [12] addresses T1, Hyaluronidase (Bos taurus). Put plainly: Inhibition of bovine testes hyaluronidase at 380 uM after 30 mins at pH 5 by turbidimetric analysis. In kind it is protein assay.
Test [13] can be described thus: Inhibition of Streptococcus agalactiae 4755 hyaluronidase after 30 mins by turbidimetric analysis. Summed up:
(§1)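 SagHyal4755 (2.9 ng) with BSA and hyaluronan (2 mg/ml stock) in citrate–phosphate/NaCl buffer pH 5.0, 3.8% DMSO final, 30 min at 37 °C. Stopped by alkaline 2.5% CTAB, then 20 min at 25 °C. Residual-substrate turbidity read at 600 nm; no-inhibitor sample = 100%, no-enzyme sample = 0% activity. Enzyme-free compound controls were run.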

The target in test [14] is T1, Hyaluronidase (Bos taurus). Put plainly: Inhibition of bovine testes hyaluronidase at 80 uM after 30 mins at pH 5 by turbidimetric analysis. Format: protein assay.
Test [15] can be described thus: Inhibition of Streptococcus agalactiae 4755 hyaluronidase at pH 5.0 after 30 mins by turbidimetric analysis. The gist of the method:
as §1

Test [16] deals with T1, Hyaluronidase (Bos taurus). Put plainly: Inhibition of bovine testes hyaluronidase at 170 uM after 30 mins at pH 5 by turbidimetric analysis. In kind it is protein assay.
Test [17] deals with T1, Hyaluronidase (Bos taurus). Put plainly: Inhibition of bovine testes hyaluronidase at 460 uM after 30 mins at pH 5 by turbidimetric analysis. Format: protein assay.
Test [18] addresses T1, Hyaluronidase (Bos taurus). Nature of the test: Inhibition of bovine testes hyaluronidase at 4200 uM after 30 mins at pH 5 by turbidimetric analysis. In kind it is protein assay.
Test [19] has as its target T2, Hyaluronidase (Bos taurus, UniProt Q8SQG8+Q5E985).
T2 sequence (Q8SQG8 whole entry): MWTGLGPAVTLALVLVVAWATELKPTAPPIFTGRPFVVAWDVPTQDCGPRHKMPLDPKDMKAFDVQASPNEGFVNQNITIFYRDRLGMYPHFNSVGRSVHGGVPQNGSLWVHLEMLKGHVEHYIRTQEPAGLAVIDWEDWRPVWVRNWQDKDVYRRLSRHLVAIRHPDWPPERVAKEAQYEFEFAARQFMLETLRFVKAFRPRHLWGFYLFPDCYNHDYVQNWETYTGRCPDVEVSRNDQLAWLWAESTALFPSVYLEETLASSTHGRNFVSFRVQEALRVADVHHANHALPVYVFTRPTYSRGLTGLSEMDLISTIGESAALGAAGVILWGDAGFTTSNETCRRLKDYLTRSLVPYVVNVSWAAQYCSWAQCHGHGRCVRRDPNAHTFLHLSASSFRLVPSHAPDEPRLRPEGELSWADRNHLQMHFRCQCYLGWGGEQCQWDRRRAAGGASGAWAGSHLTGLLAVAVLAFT
T2 sequence (Q5E985 whole entry): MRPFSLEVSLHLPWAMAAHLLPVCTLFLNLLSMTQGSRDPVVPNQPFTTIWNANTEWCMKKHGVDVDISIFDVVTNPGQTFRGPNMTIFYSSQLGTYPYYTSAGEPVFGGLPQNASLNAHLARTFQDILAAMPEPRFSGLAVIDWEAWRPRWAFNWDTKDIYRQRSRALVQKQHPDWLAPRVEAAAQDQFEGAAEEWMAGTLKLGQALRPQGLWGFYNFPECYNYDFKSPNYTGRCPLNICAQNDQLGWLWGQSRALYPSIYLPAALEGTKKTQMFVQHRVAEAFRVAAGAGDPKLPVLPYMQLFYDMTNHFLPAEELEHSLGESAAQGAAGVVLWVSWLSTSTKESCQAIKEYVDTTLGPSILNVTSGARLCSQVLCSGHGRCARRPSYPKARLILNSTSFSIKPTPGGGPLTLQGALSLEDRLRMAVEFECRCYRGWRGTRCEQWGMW
Put plainly: Inhibition of bovine testes hyaluronidase after 30 mins at pH 5 by turbidimetric analysis. Format: protein assay.

Test [20] in a line: Inhibition of Streptococcus agalactiae 4755 hyaluronidase at pH 7.4. Summed up: (§2)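 Same turbidimetric hyaluronan-lyase assay at pH 7.4 (citrate–phosphate/NaCl): SagHyal4755 2.9 ng, hyaluronan (2 mg/ml stock), BSA, 3.8% DMSO final, 3 h at 37 °C. CTAB (2.5%, in 0.5 M NaOH) precipitation, 20 min at 25 °C, A600. Activity scaled between no-inhibitor and no-enzyme samples.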
Test [21] is described as follows: Inhibition of Streptococcus agalactiae 4755 hyaluronidase at pH 7.4 after 3 hrs by turbidimetric analysis. Summed up: as §2
Test [22] in a line: Inhibition of Streptococcus agalactiae 4755 hyaluronidase at pH 5.0. Summed up:
as §1

Consider `CCCCCCCCCCCCCCCC(=O)OC[C@H](O)[C@H]1OC(=O)C(O)=C1O` [ASCORBYL PALMITATE], for which the inhibition result in [1], in test [2], in test [3], in test [4], in test [5] and in [6] was “inactive” each time. Besides, the inhibition entry in [7], in test [8], in [9], in test [10], in test [11] and in [12] was “inactive” each time. Besides, the inhibition result in test [14], in test [16], in test [17] and in test [18] was “inactive” throughout. Further, the 50% inhibitory concentration (IC50) in test [13] and in test [15] was 4.2 µM throughout.

As for `Oc1ccc(-c2[nH]c3ccccc3c2-c2ccccc2)cc1`, the IC50 in [19] came out at 107 µM.

`CCCCCCCCCCn1c(-c2ccc(OS(N)(=O)=O)cc2)cc2ccc(OS(N)(=O)=O)cc21`: the inhibition result in [1], in test [2], in test [3], in [4], in [5] and in test [6] was “inactive” each time. The inhibition result in test [7], in test [8], in [9], in test [10], in [11] and in test [12] was “inactive” in each case. Moreover, the inhibition result in test [14], in [16], in test [17] and in test [18] was “inactive” in each case. Further, the 50% inhibitory concentration (IC50) in [20] was found to be 16 µM; in test [21], 16 µM; in test [15], 11 µM; in test [22] it was 11 µM.
